In ChEMBL document CHEMBL5724801, “EUbOPEN Chemogenomics Library - Multiplex” (2024):
“And” between values parts separate entries of the source, which are not always exact repeats. Identical values can stand only once.

Test system: Fibroblast
Experiment: Multiplex assay against human fibroblast
Format: toxicity, cell-based
Summary of the method: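 Values for tubulin, mitochondrial-mass and membrane-permeability phenotypes are per cents of cells with healthy nuclei. These cells were identified by CellPathfinder machine-learning gating of live cells that had been stained at seeding with Hoechst33342, BioTracker Green Microtubule Cytoskeleton Dye, MitoTracker Red and Annexin V Alexa Fluor 680 and imaged on a CQ1 microscope at 37°C and 5% CO2 after compound addition. The gating first set Hoechst high-intensity objects apart from normal cells, then split normal cells into healthy, pyknosed or fragmented nuclei, and pyknosed cells into mitotic or apoptotic.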

[1] = 12 h, 1 µM, compound concentration 1 uM
[2] = 12 h, 10 µM, compound concentration 10 uM
[3] = 24 h, 1 µM, compound concentration 1 uM
[4] = 24 h, 10 µM, compound concentration 10 uM
[5] = 48 h, 1 µM, compound concentration 1 uM
[6] = 48 h, 10 µM, compound concentration 10 uM

CC(C)c1ccc(/C=N/NC(=O)c2ccc(O)cc2)cc1
Population Apoptotic (%) [1]: 12.07% and 15.38%
Population Fragmented Nuclei (%) [1]: 10.89% and 4%
Population Healthy Nuclei (%) [1]: 60.4% and 76.5%
Population Hoechst High Intensity Objects (%) [1]: 0%
Population Membrane Permeable-Phenotype (%) [1]: 4.1% and 2.61%
Population Mitochondria Different-Phenotype (%) [1]: 6.56% and 9.15%
Population Mitotic Cells (%) [1]: 87.93% and 84.62%
Population Normal (%) [1]: 100%
Population Pyknosed Nuclei (%) [1]: 28.71% and 19.5%
Population Tubulin-Different-Phenotype (%) [1]: 12.3% and 17.65%
Total Cell Count [1]: 202 and 200
Population Fragmented Nuclei (%) [2]: 13.41% and 4.65%
Population Healthy Nuclei (%) [2]: 61.45% and 73.02%
Population Hoechst High Intensity Objects (%) [2]: 0%
Population Membrane Permeable-Phenotype (%) [2]: 8.18% and 2.55%
Population Mitochondria Different-Phenotype (%) [2]: 6.36% and 9.55%
Population Mitotic Cells (%) [2]: 95.56% and 77.08%
Population Normal (%) [2]: 100%
Population Pyknosed Nuclei (%) [2]: 25.14% and 22.33%
Population Tubulin-Different-Phenotype (%) [2]: 20% and 17.2%
Total Cell Count [2]: 179 and 215
Population Apoptotic (%) [3]: 15% and 14.81%
Population Fragmented Nuclei (%) [3]: 10.53% and 4.39%
Population Healthy Nuclei (%) [3]: 71.93% and 82.44%
Population Hoechst High Intensity Objects (%) [3]: 0%
Population Membrane Permeable-Phenotype (%) [3]: 1.83% and 3.55%
Population Mitochondria Different-Phenotype (%) [3]: 4.27% and 7.1%
Population Mitotic Cells (%) [3]: 85% and 85.19%
Population Normal (%) [3]: 100%
Population Pyknosed Nuclei (%) [3]: 17.54% and 13.17%
Population Tubulin-Different-Phenotype (%) [3]: 12.2% and 18.34%
Total Cell Count [3]: 228 and 205
Population Fragmented Nuclei (%) [4]: 10.93% and 4.82%
Population Healthy Nuclei (%) [4]: 66.12% and 76.75%
Population Hoechst High Intensity Objects (%) [4]: 0%
Population Membrane Permeable-Phenotype (%) [4]: 5.79% and 3.43%
Population Mitochondria Different-Phenotype (%) [4]: 7.44% and 5.14%
Population Mitotic Cells (%) [4]: 95.24% and 83.33%
Population Normal (%) [4]: 100%
Population Pyknosed Nuclei (%) [4]: 22.95% and 18.42%
Population Tubulin-Different-Phenotype (%) [4]: 14.88% and 16%
Total Cell Count [4]: 183 and 228
Population Apoptotic (%) [5]: 27.27% and 44.44%
Population Fragmented Nuclei (%) [5]: 8% and 5.96%
Population Healthy Nuclei (%) [5]: 87.11% and 89.91%
Population Hoechst High Intensity Objects (%) [5]: 0%
Population Membrane Permeable-Phenotype (%) [5]: 1.02% and 3.57%
Population Mitotic Cells (%) [5]: 72.73% and 55.56%
Population Normal (%) [5]: 100%
Population Pyknosed Nuclei (%) [5]: 4.89% and 4.13%
Population Tubulin-Different-Phenotype (%) [5]: 9.18% and 15.31%
Total Cell Count [5]: 225 and 218
Population Apoptotic (%) [6]: 40% and 30%
Population Fragmented Nuclei (%) [6]: 13.54% and 4.26%
Population Healthy Nuclei (%) [6]: 78.65% and 87.23%
Population Hoechst High Intensity Objects (%) [6]: 0%
Population Membrane Permeable-Phenotype (%) [6]: 3.31% and 2.44%
Population Mitochondria Different-Phenotype (%) [6]: 6.62% and 1.95%
Population Mitotic Cells (%) [6]: 60% and 70%
Population Normal (%) [6]: 100%
Population Pyknosed Nuclei (%) [6]: 7.81% and 8.51%
Population Tubulin-Different-Phenotype (%) [6]: 10.6% and 14.63%
Total Cell Count [6]: 192 and 235

Cn1cnc(-c2cnc(O[C@H]3CCN(C(=O)Cc4ccc(OC(F)(F)F)cc4)C[C@H]3F)c(C(N)=O)c2)c1
Population Apoptotic (%) [1]: 14%
Population Healthy Nuclei (%) [1]: 57.67% and 77.82%
Population Hoechst High Intensity Objects (%) [1]: 0%
Population Mitotic Cells (%) [1]: 86% and 87.5%
Population Normal (%) [1]: 100%
Population Pyknosed Nuclei (%) [1]: 26.46% and 13.39%
Population Apoptotic (%) [2]: 14.93% and 26.53%
Population Healthy Nuclei (%) [2]: 58.85% and 71.95%
Population Hoechst High Intensity Objects (%) [2]: 0%
Population Mitotic Cells (%) [2]: 85.07% and 73.47%
Population Normal (%) [2]: 100%
Population Pyknosed Nuclei (%) [2]: 29.65% and 22.17%
Population Apoptotic (%) [3]: 8.89% and 19.35%
Population Healthy Nuclei (%) [3]: 68.08% and 79.62%
Population Hoechst High Intensity Objects (%) [3]: 0%
Population Mitotic Cells (%) [3]: 91.11% and 80.65%
Population Normal (%) [3]: 100%
Population Pyknosed Nuclei (%) [3]: 21.13% and 11.7%
Population Healthy Nuclei (%) [4]: 69.48% and 75.54%
Population Hoechst High Intensity Objects (%) [4]: 0%
Population Mitotic Cells (%) [4]: 93.62% and 75.76%
Population Normal (%) [4]: 100%
Population Pyknosed Nuclei (%) [4]: 18.88% and 11.87%
Population Apoptotic (%) [5]: 25%
Population Healthy Nuclei (%) [5]: 78.48% and 79.12%
Population Hoechst High Intensity Objects (%) [5]: 0%
Population Mitotic Cells (%) [5]: 75% and 83.33%
Population Normal (%) [5]: 100%
Population Pyknosed Nuclei (%) [5]: 8.44% and 6.59%
Population Apoptotic (%) [6]: 33.33% and 57.14%
Population Healthy Nuclei (%) [6]: 77.93% and 84.75%
Population Hoechst High Intensity Objects (%) [6]: 0%
Population Mitotic Cells (%) [6]: 66.67% and 42.86%
Population Normal (%) [6]: 100%
Population Pyknosed Nuclei (%) [6]: 3.1% and 4.96%

O=C1NCc2ccc3c(-c4cccc(Cl)c4)c[nH]c3c21
Population Apoptotic (%) [1]: 13.51% and 26.32%
Population Fragmented Nuclei (%) [1]: 16.45% and 5.58%
Population Healthy Nuclei (%) [1]: 59.21% and 76.74%
Population Hoechst High Intensity Objects (%) [1]: 0%
Population Membrane Permeable-Phenotype (%) [1]: 4.44% and 3.64%
Population Mitochondria Different-Phenotype (%) [1]: 8.89% and 8.48%
Population Mitotic Cells (%) [1]: 86.49% and 73.68%
Population Normal (%) [1]: 100%
Population Pyknosed Nuclei (%) [1]: 24.34% and 17.67%
Population Tubulin-Different-Phenotype (%) [1]: 10% and 13.33%
Total Cell Count [1]: 152 and 215
Population Apoptotic (%) [2]: 23.21% and 34.92%
Population Fragmented Nuclei (%) [2]: 9.88% and 1.93%
Population Healthy Nuclei (%) [2]: 57.56% and 67.63%
Population Hoechst High Intensity Objects (%) [2]: 0%
Population Membrane Permeable-Phenotype (%) [2]: 3.03% and 5%
Population Mitochondria Different-Phenotype (%) [2]: 15.15% and 17.86%
Population Mitotic Cells (%) [2]: 76.79% and 65.08%
Population Normal (%) [2]: 100%
Population Pyknosed Nuclei (%) [2]: 32.56% and 30.43%
Population Tubulin-Different-Phenotype (%) [2]: 8.08% and 17.14%
Total Cell Count [2]: 172 and 207
Population Apoptotic (%) [3]: 18.75% and 20.59%
Population Fragmented Nuclei (%) [3]: 13.25% and 6.58%
Population Healthy Nuclei (%) [3]: 65.56% and 79.42%
Population Hoechst High Intensity Objects (%) [3]: 0%
Population Membrane Permeable-Phenotype (%) [3]: 7.07% and 4.66%
Population Mitochondria Different-Phenotype (%) [3]: 10.1% and 5.18%
Population Mitotic Cells (%) [3]: 81.25% and 79.41%
Population Normal (%) [3]: 100%
Population Pyknosed Nuclei (%) [3]: 21.19% and 13.99%
Population Tubulin-Different-Phenotype (%) [3]: 13.13% and 9.84%
Total Cell Count [3]: 151 and 243
Population Apoptotic (%) [4]: 30.77% and 40.54%
Population Fragmented Nuclei (%) [4]: 11.59% and 4.85%
Population Healthy Nuclei (%) [4]: 64.63% and 77.18%
Population Hoechst High Intensity Objects (%) [4]: 0%
Population Membrane Permeable-Phenotype (%) [4]: 3.77%
Population Mitochondria Different-Phenotype (%) [4]: 12.26% and 8.81%
Population Mitotic Cells (%) [4]: 69.23% and 59.46%
Population Normal (%) [4]: 100%
Population Pyknosed Nuclei (%) [4]: 23.78% and 17.96%
Population Tubulin-Different-Phenotype (%) [4]: 9.43% and 8.81%
Total Cell Count [4]: 164 and 206
Population Apoptotic (%) [5]: 20.83% and 38.89%
Population Fragmented Nuclei (%) [5]: 10.71% and 5.78%
Population Healthy Nuclei (%) [5]: 75% and 86.22%
Population Hoechst High Intensity Objects (%) [5]: 0%
Population Membrane Permeable-Phenotype (%) [5]: 4.76% and 5.67%
Population Mitotic Cells (%) [5]: 79.17% and 61.11%
Population Normal (%) [5]: 100%
Population Pyknosed Nuclei (%) [5]: 14.29% and 8%
Population Tubulin-Different-Phenotype (%) [5]: 7.94% and 9.28%
Total Cell Count [5]: 168 and 225
Population Apoptotic (%) [6]: 20% and 60%
Population Fragmented Nuclei (%) [6]: 11.49% and 4.95%
Population Healthy Nuclei (%) [6]: 77.01% and 82.67%
Population Hoechst High Intensity Objects (%) [6]: 0%
Population Membrane Permeable-Phenotype (%) [6]: 2.24% and 5.99%
Population Mitochondria Different-Phenotype (%) [6]: 10.45% and 5.99%
Population Mitotic Cells (%) [6]: 80% and 40%
Population Normal (%) [6]: 100%
Population Pyknosed Nuclei (%) [6]: 11.49% and 12.38%
Population Tubulin-Different-Phenotype (%) [6]: 5.97% and 10.18%
Total Cell Count [6]: 174 and 202
